Published values collected from several papers.
Compare with care: the assays were run in different laboratories.
Target: Casein kinase I isoform alpha (CSNK1A1, Homo sapiens, UniProt P48729)

SMILES | test | conditions | measurement | value
Nc1ncc(-c2nc(N3CCOCC3)nc(N3CCOCC3)n2)c(C(F)F)n1 | binding, competition with immobilised ligand | 10 µM | remaining binding | 72%
Cn1cc(-c2cc(F)cc(N3CCn4c(cc5c4CCCC5)C3=O)c2CO)cc(Nc2ccc(N3CCN(C4COC4)CC3)cn2)c1=O | enzyme activity, inhibitor | 0.1 µM | inhibition | 4%
N#CC1(c2ccccn2)CCN(Cc2cc(C(=O)O)c(=O)n3ccccc23)CC1 | cell-free assay, competition with immobilised ligand | 1 µM | remaining binding | 100%
Cc1nn(C)cc1-c1nc2c(N3CCN(Cc4ccc(Cl)cc4)CC3)c(Cl)cnc2[nH]1 | binding, competition with immobilised ligand | 1 µM | remaining binding | 77%
Cn1cncc1[C@](O)(COc1ccc(C#N)cc1-c1ccc(OC(F)(F)F)cc1)c1ccc(C#N)cc1 | cell-free assay, competition with immobilised ligand | 1 µM | remaining binding | 100%
Cn1cc(-c2cccc(N3CCc4c(sc5c4CC(C)(C)C5)C3=O)c2CO)cc(Nc2ccncn2)c1=O | enzyme activity, inhibitor | 1 µM | inhibition | 6%
COc1ncccc1-c1cnn2ccc(N3CCN(C(=O)OC(C)C)CC3)nc12 | binding, competition with immobilised ligand | 1 µM | remaining binding | 100%
O=c1[nH]c2ccccc2n1C1CCN(Cc2ccc(-c3[nH]c4cc5ncnc5cc4nc3-c3ccccc3)cc2)CC1 | cell-free assay | 0.5 µM | remaining signal | 96%
